pIC50, pKi: −log10 of the molar value. Active and inactive are the calls of the source.
Assays:
[1] = biological target: T1, Cathepsin K (Homo sapiens, UniProt P43235); test: Inhibition of human recombinant cathepsin K by fluorescence assay
T1 sequence (P43235 whole entry): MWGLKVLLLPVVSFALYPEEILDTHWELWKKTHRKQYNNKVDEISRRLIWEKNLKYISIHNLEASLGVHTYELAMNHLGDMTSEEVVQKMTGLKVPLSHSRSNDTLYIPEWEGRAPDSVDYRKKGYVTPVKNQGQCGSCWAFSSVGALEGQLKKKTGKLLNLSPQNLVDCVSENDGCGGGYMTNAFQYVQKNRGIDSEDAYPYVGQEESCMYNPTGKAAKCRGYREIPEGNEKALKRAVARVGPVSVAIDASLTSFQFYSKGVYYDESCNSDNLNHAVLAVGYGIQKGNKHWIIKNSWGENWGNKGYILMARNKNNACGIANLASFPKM
How it was run: (§1)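 Recombinant human enzymes in a fluorescence assay; substrate Z-Phe-Arg-MCA for cathepsins K and L, Z-Leu-Leu-Arg-MCA for cathepsin S. Means of two experiments, each run in duplicate; individual points within a 2-fold range of each other.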

[2] = biological target: Cathepsin S (Homo sapiens, UniProt P25774); test: Inhibition of human recombinant cathepsin S by fluorescence assay; how it was run: as §1
Sequence of Cathepsin S (Homo sapiens, UniProt P25774) (P25774 whole entry): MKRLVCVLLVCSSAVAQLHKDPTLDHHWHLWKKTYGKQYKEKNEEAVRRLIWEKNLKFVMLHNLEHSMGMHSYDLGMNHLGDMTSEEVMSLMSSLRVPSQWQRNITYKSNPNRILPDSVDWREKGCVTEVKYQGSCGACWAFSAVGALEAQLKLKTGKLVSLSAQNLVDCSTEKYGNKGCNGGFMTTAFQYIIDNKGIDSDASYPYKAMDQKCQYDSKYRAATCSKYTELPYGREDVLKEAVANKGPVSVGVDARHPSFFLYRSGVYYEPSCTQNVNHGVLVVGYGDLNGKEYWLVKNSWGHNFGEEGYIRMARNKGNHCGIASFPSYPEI

[3] = biological target: Procathepsin L (Homo sapiens, UniProt P07711); test: Inhibition of human recombinant cathepsin L by fluorescence assay; how it was run: as §1
Sequence of Procathepsin L (Homo sapiens, UniProt P07711) (P07711 whole entry): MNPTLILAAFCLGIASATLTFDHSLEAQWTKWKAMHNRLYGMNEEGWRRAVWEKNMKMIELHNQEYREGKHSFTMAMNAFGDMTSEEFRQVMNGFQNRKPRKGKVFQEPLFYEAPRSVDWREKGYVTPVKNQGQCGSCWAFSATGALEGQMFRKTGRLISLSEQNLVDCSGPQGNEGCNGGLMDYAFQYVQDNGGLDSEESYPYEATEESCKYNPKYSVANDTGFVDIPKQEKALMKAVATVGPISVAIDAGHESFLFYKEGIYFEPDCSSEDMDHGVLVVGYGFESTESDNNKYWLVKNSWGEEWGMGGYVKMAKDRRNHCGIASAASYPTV

[4] = organism: Rattus norvegicus; test: Selectivity for rat cathepsin S glycine 137 mutant over rat cathepsin K
How it was run: (§2)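 Recombinant rat cathepsins in a fluorescence assay with MCA substrates: Z-Leu-Leu-Arg-MCA for cathepsin S (137Gly form), Z-Phe-Arg-MCA for K and L, and Z-Arg-Arg-MCA for B. IC50 values were taken as means ± SD of three experiments, and selectivity was compared from the IC50 values against the S enzyme and each other cathepsin.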

[5] = biological target: Dipeptidyl peptidase 1 (Homo sapiens, UniProt P53634); test: Inhibition of human cathepsin C
Sequence of Dipeptidyl peptidase 1 (P53634 25-134 limits assumed): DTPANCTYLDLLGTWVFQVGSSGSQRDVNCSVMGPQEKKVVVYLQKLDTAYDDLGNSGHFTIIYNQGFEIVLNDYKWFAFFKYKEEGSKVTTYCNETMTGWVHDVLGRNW
Sequence of Dipeptidyl peptidase 1 (P53634 231-394 limits assumed): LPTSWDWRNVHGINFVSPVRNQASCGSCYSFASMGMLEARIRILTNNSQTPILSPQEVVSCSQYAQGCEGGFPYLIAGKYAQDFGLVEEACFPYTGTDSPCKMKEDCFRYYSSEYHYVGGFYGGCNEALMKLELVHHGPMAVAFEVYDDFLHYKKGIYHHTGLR
Sequence of Dipeptidyl peptidase 1 (P53634 395-463 limits assumed): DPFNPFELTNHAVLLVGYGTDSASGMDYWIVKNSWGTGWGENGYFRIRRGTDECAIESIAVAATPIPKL

[6] = biological target: Cathepsin S (Mus musculus) (UniProt O70370); test: Inhibition of cathepsin S-mediated proteolytic cleavage of MHC2 associated invariant chain in mouse splenocytes assessed as induction of accumulation of lip10; format: cell-based
[7] = organism: Homo sapiens; test: Selectivity for human recombinant cathepsin S over human cathepsin B
[8] = biological target: Cytochrome P450 3A4 (Homo sapiens, UniProt P08684); test: Inhibition of CYP3A4 at 10 uM; format: ADME
Sequence of Cytochrome P450 3A4 (P08684 whole entry): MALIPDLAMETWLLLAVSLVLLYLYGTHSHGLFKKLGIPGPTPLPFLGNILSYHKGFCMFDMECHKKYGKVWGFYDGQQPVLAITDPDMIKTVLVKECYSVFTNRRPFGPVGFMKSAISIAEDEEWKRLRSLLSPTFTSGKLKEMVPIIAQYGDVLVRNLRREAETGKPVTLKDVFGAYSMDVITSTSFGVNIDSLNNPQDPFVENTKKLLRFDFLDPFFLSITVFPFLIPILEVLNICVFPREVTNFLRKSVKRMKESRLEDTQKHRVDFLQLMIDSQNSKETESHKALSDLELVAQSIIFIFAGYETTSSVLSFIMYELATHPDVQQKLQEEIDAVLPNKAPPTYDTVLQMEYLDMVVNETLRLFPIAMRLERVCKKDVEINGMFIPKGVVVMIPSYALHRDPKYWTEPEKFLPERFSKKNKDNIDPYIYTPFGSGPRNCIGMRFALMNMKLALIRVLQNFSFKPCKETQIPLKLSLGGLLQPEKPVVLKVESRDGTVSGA
How it was run: (§3)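 Tested against a panel of cytochrome P450 enzymes at a maximum concentration of 10 µM.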

[9] = biological target: Cytochrome P450 2C9 (Homo sapiens, UniProt P11712); test: Inhibition of CYP2C9 at 10 uM; format: ADME; how it was run: as §3
Sequence of Cytochrome P450 2C9 (P11712 whole entry): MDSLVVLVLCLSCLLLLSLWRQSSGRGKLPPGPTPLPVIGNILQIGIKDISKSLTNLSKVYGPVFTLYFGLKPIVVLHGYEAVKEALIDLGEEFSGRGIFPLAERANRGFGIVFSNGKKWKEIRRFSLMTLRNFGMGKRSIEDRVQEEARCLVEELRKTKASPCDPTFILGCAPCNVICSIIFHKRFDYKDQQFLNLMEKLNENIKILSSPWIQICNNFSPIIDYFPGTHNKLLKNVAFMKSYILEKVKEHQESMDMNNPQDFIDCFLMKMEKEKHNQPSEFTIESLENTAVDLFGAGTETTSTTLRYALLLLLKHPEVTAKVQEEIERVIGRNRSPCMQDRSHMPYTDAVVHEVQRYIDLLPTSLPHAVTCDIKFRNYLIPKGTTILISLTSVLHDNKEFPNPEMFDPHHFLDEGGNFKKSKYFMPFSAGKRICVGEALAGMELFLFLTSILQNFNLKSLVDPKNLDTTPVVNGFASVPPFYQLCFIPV

[10] = organism: Homo sapiens; test: Selectivity for human recombinant cathepsin S over human cathepsin X
[11] = Inhibition of rat cathepsin S cysteine 137 mutant by fluorescence assay
How it was run: (§4)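 Recombinant rat cathepsins K, L, S (137Gly and 137Cys forms) and mouse cathepsin S in a fluorescence assay. Substrates: Z-Phe-Arg-MCA for K and L, Z-Leu-Leu-Arg-MCA for S. IC50 reported as means ± SD of three experiments.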

[12] = biological target: Cathepsin S (Mus musculus, UniProt O70370); test: Inhibition of mouse cathepsin S by fluorescence assay; how it was run: as §4
[13] = biological target: Cytochrome P450 2C19 (Homo sapiens, UniProt P33261); test: Inhibition of CYP2C19 at 10 uM; format: ADME; how it was run: as §3
Sequence of Cytochrome P450 2C19 (P33261 whole entry): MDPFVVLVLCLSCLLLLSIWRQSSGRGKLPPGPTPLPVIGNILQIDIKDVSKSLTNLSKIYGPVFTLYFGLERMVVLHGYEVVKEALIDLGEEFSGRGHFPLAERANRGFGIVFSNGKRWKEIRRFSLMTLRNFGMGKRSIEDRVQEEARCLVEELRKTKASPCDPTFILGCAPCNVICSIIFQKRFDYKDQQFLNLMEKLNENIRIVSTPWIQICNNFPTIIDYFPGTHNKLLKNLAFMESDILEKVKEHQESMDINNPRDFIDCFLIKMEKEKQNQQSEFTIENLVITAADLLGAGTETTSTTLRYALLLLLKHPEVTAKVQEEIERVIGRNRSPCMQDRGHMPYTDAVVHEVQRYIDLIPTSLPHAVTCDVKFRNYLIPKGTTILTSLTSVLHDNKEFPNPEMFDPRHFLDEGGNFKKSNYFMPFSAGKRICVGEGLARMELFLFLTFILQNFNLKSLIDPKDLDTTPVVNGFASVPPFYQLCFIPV

[14] = biological target: T2, Cathepsin K (Rattus norvegicus, UniProt O35186); test: Inhibition of rat cathepsin K by fluorescence assay; how it was run: as §4
T2 sequence (O35186 whole entry): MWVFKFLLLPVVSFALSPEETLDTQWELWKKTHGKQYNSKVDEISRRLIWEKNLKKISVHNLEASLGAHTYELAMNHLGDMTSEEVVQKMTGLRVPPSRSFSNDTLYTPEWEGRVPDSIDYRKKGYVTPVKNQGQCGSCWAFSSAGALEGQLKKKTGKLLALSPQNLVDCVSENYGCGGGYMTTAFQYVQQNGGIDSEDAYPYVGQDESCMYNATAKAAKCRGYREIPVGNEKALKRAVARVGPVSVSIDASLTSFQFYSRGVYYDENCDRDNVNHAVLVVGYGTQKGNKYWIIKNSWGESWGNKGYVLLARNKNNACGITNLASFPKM

[15] = organism: Homo sapiens; test: Selectivity for human recombinant cathepsin S over human cathepsin C
[16] = Terminal elimination half life in Sprague-Dawley rat at 1 mg/kg, iv by LC/MS analysis; format: ADME, organism-based; design: dose 1 mg/kg, route intravenous; conditions: in vivo
How it was run: (§5)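 Male Sprague-Dawley rats dosed orally at 3 mg/kg as a suspension and intravenously at 1 mg/kg as a bolus. Plasma levels quantified by LC/MS. Oral AUC and Cmax dose-normalized to 1 mg/kg. Means ± SD of three individual experiments.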

[17] = Bioavailability in Sprague-Dawley rat at 1 mg/kg, iv and 3 mg/kg, po by LC/MS analysis; format: ADME, organism-based; conditions: in vivo; how it was run: as §5
[18] = biological target: Cathepsin S (Mus musculus) (UniProt O70370); test: Inhibition of cathepsin S-mediated proteolytic cleavage of MHC2 associated invariant chain in mouse splenocytes assessed as induction of accumulation of lip10 at 1 µM
[19] = organism: Homo sapiens; test: Selectivity for human recombinant cathepsin S over human cathepsin H
[20] = biological target: T3, Cytochrome P450 1A2 (Homo sapiens, UniProt P05177); test: Inhibition of CYP1A2 at 10 uM; format: ADME; how it was run: as §3
T3 sequence (P05177 whole entry): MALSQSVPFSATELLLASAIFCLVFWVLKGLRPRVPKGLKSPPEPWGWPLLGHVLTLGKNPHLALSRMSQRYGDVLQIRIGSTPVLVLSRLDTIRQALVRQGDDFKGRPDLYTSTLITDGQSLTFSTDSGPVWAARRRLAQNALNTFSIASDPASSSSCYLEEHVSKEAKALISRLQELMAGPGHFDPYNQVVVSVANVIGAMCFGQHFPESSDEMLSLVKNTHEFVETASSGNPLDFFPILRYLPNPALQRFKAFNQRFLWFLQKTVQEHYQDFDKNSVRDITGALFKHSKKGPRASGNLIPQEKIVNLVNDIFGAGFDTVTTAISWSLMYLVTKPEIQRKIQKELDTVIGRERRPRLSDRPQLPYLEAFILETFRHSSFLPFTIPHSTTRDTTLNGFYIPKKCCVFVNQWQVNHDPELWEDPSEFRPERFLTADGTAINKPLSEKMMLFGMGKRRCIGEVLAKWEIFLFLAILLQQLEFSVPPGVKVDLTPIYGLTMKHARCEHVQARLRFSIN

[21] = organism: Rattus norvegicus; test: Selectivity for rat cathepsin S glycine 137 mutant over rat cathepsin L; how it was run: as §2
[22] = Genotoxicity in liver S9 fraction by Ames test; format: toxicity, subcellular
How it was run: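 Standard Ames test run with liver S9 enzyme.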

[23] = organism: Rattus norvegicus; test: Reversal of neuropathic mechanical hyperalgesia in Wistar rat sciatic nerve ligation model with cathepsin S cysteine 137 mutation; format: functional, organism-based
[24] = Volume of distribution in Sprague-Dawley rat at 1 mg/kg, iv and 3 mg/kg, po by LC/MS analysis; format: ADME, organism-based; conditions: in vivo; how it was run: as §5
[25] = biological target: Cytochrome P450 2D6 (Homo sapiens, UniProt P10635); test: Inhibition of CYP2D6 at 10 uM; format: ADME; how it was run: as §3
Sequence of Cytochrome P450 2D6 (P10635 whole entry): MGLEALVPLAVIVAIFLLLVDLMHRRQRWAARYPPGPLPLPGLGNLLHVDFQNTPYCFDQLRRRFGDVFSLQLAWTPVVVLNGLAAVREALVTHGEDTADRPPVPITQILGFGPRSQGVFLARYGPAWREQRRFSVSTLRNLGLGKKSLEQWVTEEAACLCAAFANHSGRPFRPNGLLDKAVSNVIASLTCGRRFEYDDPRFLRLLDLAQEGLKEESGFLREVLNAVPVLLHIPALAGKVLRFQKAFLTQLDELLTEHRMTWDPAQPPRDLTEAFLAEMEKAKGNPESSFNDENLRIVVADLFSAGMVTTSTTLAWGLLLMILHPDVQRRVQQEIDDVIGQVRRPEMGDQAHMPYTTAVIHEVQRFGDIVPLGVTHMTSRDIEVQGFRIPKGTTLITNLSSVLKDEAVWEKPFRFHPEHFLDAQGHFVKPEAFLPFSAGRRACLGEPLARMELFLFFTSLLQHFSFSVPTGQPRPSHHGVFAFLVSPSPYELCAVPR

[26] = biological target: Cathepsin B (Homo sapiens, UniProt P07858); test: Inhibition of human cathepsin B
[27] = organism: Rattus norvegicus; test: Reversal of neuropathic mechanical hyperalgesia in Wistar rat sciatic nerve ligation model with cathepsin S glycine 137 mutation; format: functional, organism-based
How it was run: (§6)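 Partial sciatic nerve ligation in Wistar rats genotyped as 137Gly cathepsin S, with established mechanical hyperalgesia. Oral dosing in 0.5% methylcellulose/water; repeat regimen twice daily for 5 days, paw withdrawal thresholds 3 h post-dose. 6 animals/group; % reversal of hyperalgesia, mean ± SEM; ANOVA with Tukey's HSD versus vehicle.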

[28] = biological target: T4, Pro-cathepsin H (Homo sapiens, UniProt P09668); test: Inhibition of human cathepsin H
T4 sequence (P09668 whole entry): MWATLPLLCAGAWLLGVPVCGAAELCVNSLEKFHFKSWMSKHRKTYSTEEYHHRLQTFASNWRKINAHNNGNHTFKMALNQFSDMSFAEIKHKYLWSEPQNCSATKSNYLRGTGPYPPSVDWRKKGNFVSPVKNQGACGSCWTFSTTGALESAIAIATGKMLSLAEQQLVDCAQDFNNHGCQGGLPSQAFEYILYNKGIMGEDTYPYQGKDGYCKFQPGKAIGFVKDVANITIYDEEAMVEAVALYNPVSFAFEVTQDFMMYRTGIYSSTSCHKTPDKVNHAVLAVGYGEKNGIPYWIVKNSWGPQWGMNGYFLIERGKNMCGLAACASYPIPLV

[29] = Inhibition of rat cathepsin S glycine 137 mutant by fluorescence assay; how it was run: as §4
[30] = Cmax in Sprague-Dawley rat at 3 mg/kg, po by LC/MS analysis; format: ADME, organism-based; design: dose 3 mg/kg, route oral; conditions: in vivo; how it was run: as §5
[31] = tested on: Rattus norvegicus; test: Reversal of neuropathic mechanical hyperalgesia in Wistar rat sciatic nerve ligation model assessed as paw withdrawal threshold at 30 mg/kg, po administered twice daily for 5 days after 3 hrs; format: functional; how it was run: as §6
[32] = organism: Rattus norvegicus; test: Selectivity for rat cathepsin S glycine 137 mutant over rat cathepsin B; how it was run: as §2
[33] = Inhibition of human cathepsin X
[34] = biological target: T5, Procathepsin L (Rattus norvegicus, UniProt P07154); test: Inhibition of rat cathepsin L by fluorescence assay; how it was run: as §4
T5 sequence (P07154 whole entry): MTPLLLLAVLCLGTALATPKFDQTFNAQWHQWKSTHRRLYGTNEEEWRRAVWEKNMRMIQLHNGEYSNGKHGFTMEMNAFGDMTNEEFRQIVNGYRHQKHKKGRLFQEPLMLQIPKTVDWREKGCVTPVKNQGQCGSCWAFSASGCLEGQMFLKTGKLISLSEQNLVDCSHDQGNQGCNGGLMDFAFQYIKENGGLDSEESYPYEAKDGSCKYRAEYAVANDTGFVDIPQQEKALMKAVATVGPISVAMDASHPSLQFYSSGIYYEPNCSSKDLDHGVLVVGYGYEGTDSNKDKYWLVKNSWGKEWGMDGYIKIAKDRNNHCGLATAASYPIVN

[35] = Plasma clearance in Sprague-Dawley rat at 1 mg/kg, iv and 3 mg/kg, po by LC/MS analysis; format: ADME, organism-based; how it was run: as §5

CC(=O)N1CCN(c2ccc(OCc3cc4cnc(C#N)nc4n3CCC3CCCCC3)cc2F)CC1
pIC50 [1]: < 6.00
pIC50 [2]: 8.05
pIC50 [3]: < 6.00

CC(=O)N1CCN(c2ccc(OCc3cc4cnc(C#N)nc4n3CCC3CCC(F)(F)CC3)cc2)CC1
Activity [4]: > 100
pKi [5]: < 5.00
Activity [6]: Dose-dependent effect
Activity [7]: > 100
Activity [8]: Not Active
Activity [9]: Not Active
Activity [10]: > 100
pIC50 [11]: < 5.00
pIC50 [12]: 7.70
pIC50 [1]: 5.27
Activity [13]: Not Active
pIC50 [14]: < 5.00
Activity [15]: > 100
half-life [16]: 42 min
bioavailability [17]: 21%
Activity [18]: Active
Activity [19]: > 100
Activity [20]: Not Active
Activity [21]: > 100
Activity [22]: Non-toxic
Activity [23]: inactive
Vd [24]: 3.7 L/kg
Activity [25]: Not Active
pIC50 [26]: < 4.52
Activity [27]: Dose-dependent effect
pKi [28]: < 5.00
pIC50 [29]: 7.55
Cmax [30]: 37 nM
Activity [31]: 40%
pIC50 [2]: 8.00
pKi [2]: 8.40
Activity [32]: > 100
pKi [33]: 6.19
pIC50 [34]: < 5.00
clearance [35]: 51.7 mL/min/kg
pIC50 [3]: 5.21

CC(=O)N1CCCN(c2ccc(OCc3cc4cnc(C#N)nc4n3CCC3CCCCC3)cc2)CC1
pIC50 [1]: 6.54
pIC50 [2]: 7.96
pIC50 [3]: < 6.00

CC(=O)N1CCN(c2ccc(OCc3cc4cnc(C#N)nc4n3CCC3CCCCC3)cc2)CC1
Activity [4]: > 100
pIC50 [11]: < 5.00
pIC50 [12]: 8.00
pIC50 [1]: 5.78
pIC50 [14]: < 5.00
half-life [16]: 66 min
bioavailability [17]: 53%
Activity [21]: > 100
Vd [24]: 5.6 L/kg
pIC50 [29]: 8.00
Cmax [30]: 61 nM
Activity [32]: > 100
pIC50 [34]: < 5.00
clearance [35]: 65 mL/min/kg
pIC50 [3]: 5.28

— ChEMBL document CHEMBL1140079, “Discovery of orally bioavailable cathepsin S inhibitors for the reversal of neuropathic pain” (J Med Chem, 2008)
